Screening data (PubChem)
CHT inh: inhibitors of human choline transporter CHT. CHT-expressing cells, membrane potential dye, choline response; active compounds read low. actives 0.86% (n = 310,000). High affinity choline transporter 1 (Homo sapiens), Q9GZV3. B-score at 10 µM;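 active = B-score over 3 SD under the library average, and starting fluorescence ratio not unusually high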;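 note: choline stimulus applied at its EC90 after an EC20 pre-addition; B-score computed on integrated fluorescence ratio after choline addition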
procasp3 activ: activators of human procaspase-3 D3A mutant, primary screen, biochemical, absorbance, PC-3 D3A mutant, single concentration; Caspase-3 (Homo sapiens), P42574; recombinant procaspase-3 D3A, Ac-DEVD-pNA absorbance 405 nm; activation, % at 8.5 µM; actives 0.11% (n = 330,000); AID 463141, 2010;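 active = activation above the mean of all tested compounds plus 3 SD, cut at about 21% in these data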
Target sequence (P42574 whole entry D9A/D28A/D175A): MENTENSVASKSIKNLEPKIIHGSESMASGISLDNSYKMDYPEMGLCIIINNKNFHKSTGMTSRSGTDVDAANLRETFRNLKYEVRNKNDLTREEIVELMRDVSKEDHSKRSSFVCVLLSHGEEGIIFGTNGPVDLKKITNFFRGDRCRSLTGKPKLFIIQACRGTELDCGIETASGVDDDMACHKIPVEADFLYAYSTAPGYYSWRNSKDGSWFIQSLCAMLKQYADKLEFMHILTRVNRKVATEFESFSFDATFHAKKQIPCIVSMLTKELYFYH
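Assay system – Procaspase-3 D3A mutant, all three cleavage aspartates alanine · Controls – DMSO-only low control, 5 µM PC-3 D3A high control · Schedule – 1 h compound preincubation, 2 h substrate hydrolysis at 25 °C · Signal – 405 nm absorbance of p-nitroaniline, reads at 0 and 120 min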
proCasp7 act: procaspase-7 activators, primary screen, counter-screen for procaspase-3 activator project, biochemical, absorbance, HTS, human; recombinant procaspase-7, Ac-DEVD-pNA absorbance 405 nm; D23A/D198A/D206A triple mutant, cannot self-cleave; scale: DMSO 0, 5 µM enzyme 100; Caspase-7 (Homo sapiens), P55210; activation, % at 8.5 µM; actives 0.093% (n = 330,000); AID 463210, 2010;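 active = percent activation above the screen-wide mean plus 3 SD, cut at about 25% in these data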
Target sequence (P55210 whole entry D23A/D198A/D206A): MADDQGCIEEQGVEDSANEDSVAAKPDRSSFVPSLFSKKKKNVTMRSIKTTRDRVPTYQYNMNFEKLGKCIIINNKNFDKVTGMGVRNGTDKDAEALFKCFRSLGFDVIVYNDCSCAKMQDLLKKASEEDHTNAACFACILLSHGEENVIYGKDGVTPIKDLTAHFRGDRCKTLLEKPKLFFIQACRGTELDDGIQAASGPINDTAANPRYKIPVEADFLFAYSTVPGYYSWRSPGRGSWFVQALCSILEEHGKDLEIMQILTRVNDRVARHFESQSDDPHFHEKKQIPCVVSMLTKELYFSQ
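Replicates: singlicate. Assay system: Procaspase-7 triple mutant (PC-7 D3A). Signal: 405 nm absorbance of p-nitroaniline. Times: 1 h preincubation, 2 h reaction. Buffer or medium: Zinc-free HEPES pH 7.4 with 300 mM NaCl, 0.01% Triton X-100. Also added: DEVD-pNA substrate. Benchmarks: DMSO wells as 0%, DMSO with 5 µM added PC-7 as 100%.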
CHT PAM: CHT positive allosteric modulators, primary screen, cell-based, membrane potential dye, choline EC20; CHT-expressing cells; active compounds read high; LV-AA mutant CHT in HEK293 cells; actives 0.49% (n = 310,000); B-score at 10 µM;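 active = initial fluorescence not abnormally high and integrated response B-score, plate-corrected, over 3 SD above library mean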
CHT act confirm: CHT activators, confirmation, cell-based, membrane potential dye, duplicate. actives 91% (n = 2,500). CHT-expressing cells, membrane potential dye fluorescence (FDSS); % of choline EC20–EC90 response window; HEK293 expressing CHT LV-AA mutant; choline added at its EC20. shares compounds with CHT PAM. activation, % at 10 µM;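 active = primary screen active, with duplicate mean activation above negative control mean plus 3 SD, cut at about 11% in these data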
HEK293 MP dye: membrane potential response in parental HEK293 cells, counter-screen for CHT activator project, cell-based, membrane potential dye | actives 62% (n = 2,500) | ratio readout change at 10 µM, hits read low | AID 623908, 2012 | membrane potential dye fluorescence (FDSS); measured after EC20 choline addition | shares compounds with CHT PAM;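 active = duplicate-averaged ratio beyond 3 SD from buffer wells, up or down, though filed actives are nearly all decreases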
Of the large screens only hits and unclear results are named; the others gave an inactive call (follow-up assays come after a bar, where shown). Only some compounds are listed: those with a hit (about 1.3% of all), similar ones and a draw of the others.

O=C1C(=O)N(CCN2CCOCC2)C(c2cccnc2)/C1=C(/O)c1ccccc1 (stereo not given)	none
COC(=O)c1ccccc1S(=O)(=O)N1CCC(C(=O)OCc2ccc([N+](=O)[O-])cc2)CC1	none
CS(=O)(=O)N(Cc1nc(-c2ccc(F)cc2)no1)c1ccccc1Cl	none
COc1ccccc1CNC(=O)CN1C(=O)NC2(CCCc3ccccc32)C1=O (stereo not given)	none (no result: CHT inh, CHT PAM)
Cc1cc(C)n2nc(C(=O)Nc3ccc4c(c3)OCO4)nc2n1	CHT PAM 7.56 | CHT act confirm 29.9 | HEK293 MP dye -34.8
CCN(CC(=O)N1CCOCC1)S(=O)(=O)c1ccccc1	none
O=c1[nH]cc(N=Cc2cc([N+](=O)[O-])ccc2O)c(=O)[nH]1	none
COc1ccc(CNc2ccc3c(c2)nc(C)n3C)cc1OC	CHT PAM 6.62 | CHT act confirm 26.2 | HEK293 MP dye -47.6
Cc1cc(C)nc(/N=C(\N)Nc2ccc(SC(F)F)cc2)n1	none | CHT act confirm 46.2 | HEK293 MP dye -49
CCOCCCNc1ccc(N2C(=O)CCCC2=O)cc1[N+](=O)[O-]	none
N=c1n(CCN2CCCCC2)c2ccccc2n1CC(O)c1cccc(Br)c1 (stereo not given)	CHT PAM 11.3 | CHT act confirm 37.4 | HEK293 MP dye inactive
S=C(NCc1ccccc1)N1CCN(C2CCCCC2)CC1	none
CC(OC(=O)C1=COCCO1)C(=O)NC1(C#N)CCCCC1 (stereo not given)	none (no result: CHT inh, CHT PAM)
Nc1nn(S(=O)(=O)c2cccc3nsnc23)cc1-c1ccc(Br)cc1	none
CN(C)c1cc[n+](Cc2c(Cl)cccc2Cl)cc1	CHT PAM 6.82 | CHT act confirm 43.2 | HEK293 MP dye -46.3
Cc1ccn2c(NC(=O)c3ccco3)c(-c3ccccc3)nc2c1	none
COc1ccc(CN2CCC(N(CCc3ccccc3)Cc3ccccc3)CC2)c(OC)c1	none | CHT act confirm 22 | HEK293 MP dye inactive
COc1ccc([C@H]2/C=C\CN(C(=O)CC(C)(C)C)[C@@H](C)C(=O)N2Cc2ccc(F)cc2)cc1	CHT PAM 9.03 | CHT act confirm 24.7 | HEK293 MP dye inactive
CCc1nnc(NS(=O)(=O)c2ccc(NC(=O)c3ccc(S(=O)(=O)N(CC)CC)cc3)cc2)s1	none
CCOC(=O)c1sc2ncnc(N3CCN(CC)CC3)c2c1C	none | CHT act confirm 45.2 | HEK293 MP dye -43
COC(=O)/C(=N/Nc1ccc(C)cc1)N1CCCc2ccccc21	CHT PAM 8.1 | CHT act confirm inactive | HEK293 MP dye inactive
CCCCN(C(=O)c1cccc(S(=O)(=O)N2CCN(C)CC2)c1)c1c(N)n(CCCC)c(=O)[nH]c1=O	none
Cc1nn(-c2ccccc2)nc1C(=O)c1c(C)[nH]n(-c2ccccc2)c1=O	none
COCC(=O)N(C)c1nnc(-c2ccc([N+](=O)[O-])cc2)s1	none | CHT act confirm 40.8 | HEK293 MP dye -46.7
CCOC(=O)c1ccc2c(c1)n(CCCS(=O)(=O)[O-])c(/C=C/c1ccc(Cl)cc1)[n+]2CC	CHT PAM 11.2 | CHT act confirm 71.0 | HEK293 MP dye -86.2
CCOCCCn1c(=S)[nH]c2cc(C(=O)N3CCN(C)CC3)ccc2c1=O	none
CCC(CC)c1nnc(NC(=O)c2nc3nc(C)cc(C)n3n2)s1	CHT PAM 7.28 | CHT act confirm 29.6 | HEK293 MP dye -30.9
COc1cccc(C2c3[nH]c4ccccc4c3CCN2Cc2cccn2-c2ncccn2)c1 (stereo not given)	none
CCN(CC)C(=O)C(=O)c1cn(CCOc2ccccc2)c2ccccc12	none | CHT act confirm inactive | HEK293 MP dye inactive
CCOc1ccc(S(=O)(=O)N2CCCCC2)cc1NC(=O)C1CSC2(C)CCC(=O)N12 (stereo not given)	none | CHT act confirm 25.5 | HEK293 MP dye inactive
CC(Nc1nc(N2CCNCC2)nc2ccccc12)c1ccccc1 (stereo not given)	CHT PAM 7.12 | CHT act confirm 44.1 | HEK293 MP dye -51.6
CCOC(=O)c1ccc2ncc(C(=O)OCC)c(NCCN(C)C)c2c1	none | CHT act confirm 35.8 | HEK293 MP dye -36.4
Cc1ccc2c(n1)sc1c(N)ncnc12	CHT PAM 8.32 | CHT act confirm 53.2 | HEK293 MP dye -32.4
CN1CCN(C=Nc2nc3ccccc3nc2N2CCCC2)CC1	CHT PAM 6.68 | CHT act confirm 25.5 | HEK293 MP dye -51.9
O=C(Nc1ccc(S(=O)(=O)Nc2ccccc2)cc1)C1COc2ccccc2O1 (stereo not given)	none
C=CCn1cc(CN2CCC(C(=O)Nc3cccc(-c4cccc(Cl)c4)c3)CC2)c(C)n1	none
Cc1cc(C)n2nc(C(=O)Nc3ccc(S(=O)(=O)N(C)C)cc3)nc2n1	CHT PAM 8.17 | CHT act confirm 59.7 | HEK293 MP dye -55.5
Cc1cccc(N(C)S(=O)(=O)c2ccc(-c3cc(C)no3)s2)c1	none | CHT act confirm 39.4 | HEK293 MP dye inactive
Nc1ccc2nn(-c3cccc4ccccc34)nc2c1	none
COC(=O)c1ccc(CSc2ccc3nnc(-c4ccccn4)n3n2)o1	none | CHT act confirm 35 | HEK293 MP dye -36
O=C(CSc1nnc(Cc2cccs2)n1C1CCCCC1)N1CCCc2ccccc21	CHT PAM 6.42 | CHT act confirm 31.3 | HEK293 MP dye inactive
COc1ccc(OC)c2c(C)cc(N3CCN(C(=O)c4ccc(F)cc4)CC3)nc12	CHT PAM 6.55 | CHT act confirm 41.4 | HEK293 MP dye -68.5
CCN(CC)C(=O)Cn1cc(C(=O)C(=O)N2CCN(Cc3ccccc3)CC2)c2ccccc21	none
CS(=O)(=O)c1ccc(Cl)c(NC(=O)COc2ccc3c(c2)CCC3)c1	none
O=c1c(-c2ccc(Cl)cc2)c[nH]n1-c1ccccc1	none
COc1cc(OC)c(OC)cc1/C=N/NC(=O)c1ccc(=O)n(C)c1	none | CHT act confirm 43.0 | HEK293 MP dye -28.9
Cc1cc(Cl)ccc1OC(C)C(=O)NCCc1ccc2c(c1)OCCO2 (stereo not given)	none | CHT act confirm inactive | HEK293 MP dye inactive
Cc1cc(NCCCn2ccnc2)n2nc(-c3ccc(Cl)cc3)cc2n1	CHT PAM 8.93 | CHT act confirm 37.7 | HEK293 MP dye -80.1
CCN(CCCNC(=O)CNC(=O)c1nn(-c2ccc(OC)c(OC)c2)c(=O)c2ccccc12)c1ccccc1	none
COc1ccc(CN2C(=O)[C@@H]3C(c4ccccc4Cl)=NO[C@@H]3C2=O)cc1	none | CHT act confirm 17.4 | HEK293 MP dye inactive
Cc1cc(NCCCN2CCOCC2)n2nc(C)c(-c3ccc(F)cc3)c2n1	none | CHT act confirm 52 | HEK293 MP dye -65
